In ChEMBL document CHEMBL4393700, “Novel resveratrol-based flavonol derivatives: Synthesis and anti-inflammatory activity in vitro and in vivo” (Eur J Med Chem, 2019):
Calls of active or inactive are those of the source. No cut-off for these calls is given here.

Assays:
RAW264.7 [1] = assay: Cytotoxicity against LPS-stimulated mouse RAW264.7 cells at 20 uM pretreated for 1 hr followed by LPS stimulation and measured after 24 hrs by MTT assay; conditions: raw264.7, 24 h
RAW264.7 [2] = assay: Antiinflammatory activity in mouse RAW264.7 cells assessed as inhibition of LPS-induced NO production at 10 uM pretreated for 1 hr followed by LPS stimulation and measured after 24 hrs by Griess reagent based assay; format: functional, cell-based
Outline: (§1)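 RAW264.7 in DMEM/10% FBS with penicillin-streptomycin, 37 °C, 5% CO2; seeded 6×10^4 cells/well, grown 24 h, pretreated 1 h with test agent (10 µM screen; 10, 5, 2.5, 1.25, 0.625 µM for concentration series), then LPS 0.5 µg/mL for 24 h. Supernatant nitrite measured with Griess reagent.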

RAW264.7 [3] = assay: Antiinflammatory activity in mouse RAW264.7 cells assessed as reduction in LPS-induced NO production pretreated for 1 hr followed by LPS stimulation and measured after 24 hrs by Griess reagent based assay; format: functional, cell-based
Outline: as §1

RAW264.7 [4] = assay: Antiinflammatory activity in mouse RAW264.7 cells assessed as reduction in LPS-induced IL-6 production pretreated for 1 hr followed by LPS stimulation and measured after 24 hrs by ELISA; format: functional, cell-based
Outline: (§2)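 RAW264.7 seeded 6×10^4 cells/well, cultured 24 h; 1 h pretreatment at 10, 5, 2.5, 1.25 or 0.625 µM, then LPS 0.5 µg/mL for 24 h. IL-6 and TNF-α in conditioned medium quantified by ELISA.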

RAW264.7 [5] = assay: Antiinflammatory activity in mouse RAW264.7 cells assessed as reduction in LPS-induced TNF alpha production pretreated for 1 hr followed by LPS stimulation and measured after 24 hrs by ELISA; format: functional, cell-based
Outline: as §2

Mus musculus [6] = assay: Antiinflammatory activity in C57/BL6 mouse ALI model assessed as reduction in LPS-induced pulmonary edema by measuring lung wet/dry weight ratio at 10 to 20 mg/kg, ip pretreated for 30 mins followed by LPS challenge and measured after 48 hrs; format: functional, organism-based
Outline: (§3)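 Male C57BL/6 mice, 18~22 g, acclimatized one week; 40 randomly split into control, LPS, and two LPS groups pretreated i.p. (10 or 20 mg/kg) 30 min before LPS (methods: 20 mg/kg tail vein; legend: 5 mg/kg intratracheal). Saline i.p. to controls. Sacrificed 48 h after LPS; read-outs lung MPO, body weight, upper right lobe wet/dry ratio (dried at 60 °C until constant), H&E on paraformaldehyde-fixed paraffin sections.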

RAW264.7 [7] = assay: Antiinflammatory activity in mouse RAW264.7 cells assessed as reduction in LPS-induced iNOS protein expression pretreated for 1 hr followed by LPS stimulation and measured after 24 hrs by Western blot analysis; format: functional, cell-based
Outline: (§4)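 Western blot in RAW264.7: 1 h pretreatment at 0.5–2 µM, LPS 0.5 µg/mL for 24 h; lysis in RIPA with PMSF and phosphatase inhibitors on ice 30 min, 12% SDS-PAGE, PVDF, primary antibodies overnight at 4 °C, HRP secondary 1:5000 1 h at room temperature; iNOS and COX-2 against β-actin; three separate experiments.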

RAW264.7 [8] = assay: Antiinflammatory activity in mouse RAW264.7 cells assessed as reduction in LPS-induced COX2 protein expression pretreated for 1 hr followed by LPS stimulation and measured after 24 hrs by Western blot analysis; format: functional, cell-based
Outline: as §4

RAW264.7 [9] = assay: Antiinflammatory activity in mouse RAW264.7 cells assessed as reduction in LPS-induced TLR4 protein expression pretreated for 1 hr followed by LPS stimulation and measured after 30 mins by Western blot analysis; format: functional, cell-based
RAW264.7 [10] = assay: Inhibition of LPS-induced JNK phosphorylation in mouse RAW264.7 cells pretreated for 1 hr followed by LPS stimulation by Western blot analysis; format: cell-based
Outline: (§5)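 RAW264.7 seeded 3×10^5 cells/well, 24 h; pretreated 1 h at 0.5, 1 or 2 µM, then LPS 0.5 µg/mL for 30 min. RIPA lysates (PMSF, phosphatase inhibitors) on 12% SDS-PAGE, PVDF; primary antibodies overnight 4 °C, HRP secondary 1:5000. Probed phospho/total ERK, JNK, p38, p-IκB, IκB, p-p65, p65, β-actin; three independent experiments.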

RAW264.7 [11] = assay: Effect on total ERK expression level in LPS-induced mouse RAW264.7 cells pretreated for 1 hr followed by LPS stimulation and measured after 30 mins by Western blot analysis; format: ADME, cell-based; conditions: raw264.7, 0.5 h
Outline: as §5

RAW264.7 [12] = assay: Effect on total p38 expression level in LPS-induced mouse RAW264.7 cells pretreated for 1 hr followed by LPS stimulation and measured after 30 mins by Western blot analysis; format: ADME, cell-based; conditions: raw264.7, 0.5 h
Outline: as §5

RAW264.7 [13] = assay: Effect on total JNK protein expression level in LPS-induced mouse RAW264.7 cells pretreated for 1 hr followed by LPS stimulation and measured after 30 mins by Western blot analysis; format: ADME, cell-based; conditions: raw264.7, 0.5 h
Outline: as §5

RAW264.7 [14] = assay: Inhibition of LPS-stimulated NFkappaB activation in mouse RAW264.7 cells assessed as reduction in IkappaB phosphorylation at 0.5 to 2 uM pretreated for 1 hr followed by LPS stimulation and measured after 30 mins by Western blot analysis; format: cell-based
Outline: as §5

RAW264.7 [15] = assay: Inhibition of LPS-stimulated NFkappaB activation in mouse RAW264.7 cells assessed as reduction in LPS-induced IkappaB degradation at 0.5 to 2 uM pretreated for 1 hr followed by LPS stimulation and measured after 30 mins by Western blot analysis; format: cell-based
Outline: as §5

Mus musculus [16] = assay: Antiinflammatory activity in C57/BL6 mouse ALI model assessed as reduction in LPS-induced MPO level in lungs tissue at 10 to 20 mg/kg, ip pretreated for 30 mins followed by LPS challenge and measured after 48 hrs; format: functional, organism-based
Outline: as §3

Mus musculus [17] = assay: Effect on LPS-induced body weight loss in C57/BL6 mouse at 10 to 20 mg/kg, ip pretreated for 30 mins followed by LPS challenge; format: functional, organism-based
Outline: as §3

Mus musculus [18] = assay: Protection against LPS-induced acute lung injury in C57/BL6 mouse assessed as survival rate at 10 to 20 mg/kg, ip pretreated for 30 mins followed by LPS challenge and measured at 24 hrs (reference value: 60%); format: functional
Mus musculus [19] = assay: Protection against LPS-induced acute lung injury in C57/BL6 mouse assessed as survival rate at 20 mg/kg, ip pretreated for 30 mins followed by LPS challenge and measured after 48 hrs (reference value: 10%); format: functional
Mus musculus [20] = assay: Antiinflammatory activity in C57/BL6 mouse ALI model assessed as reduction in LPS-induced pro-inflammatory alterations at 10 to 20 mg/kg, ip pretreated for 30 mins followed by LPS challenge and measured after 48 hrs by H and E staining based histopathological analysis; format: functional, organism-based
Outline: as §3

Mus musculus [21] = assay: Antiinflammatory activity in C57/BL6 mouse ALI model assessed as reduction in LPS-induced alveolar hemorrhage at 10 to 20 mg/kg, ip pretreated for 30 mins followed by LPS challenge and measured after 48 hrs by H and E staining based histopathological analysis; format: functional, organism-based
Outline: as §3

Mus musculus [22] = assay: Antiinflammatory activity in C57/BL6 mouse ALI model assessed as reduction in LPS-induced lung edema at 10 to 20 mg/kg, ip pretreated for 30 mins followed by LPS challenge and measured after 48 hrs by H and E staining based histopathological analysis; format: functional, organism-based
Outline: as §3

Mus musculus [23] = assay: Antiinflammatory activity in C57/BL6 mouse ALI model assessed as reduction in LPS-induced inflammatory cell infiltration at 10 to 20 mg/kg, ip pretreated for 30 mins followed by LPS challenge and measured after 48 hrs by H and E staining based histopathological analysis; format: functional, organism-based
Outline: as §3

Mus musculus [24] = assay: Antiinflammatory activity in C57/BL6 mouse ALI model assessed as reduction in LPS-induced destruction of alveolar structure at 10 to 20 mg/kg, ip pretreated for 30 mins followed by LPS challenge and measured after 48 hrs by H and E staining based histopathological analysis; format: functional, organism-based
Outline: as §3

[25] = Toxicity in C57/BL6 mouse ALI model assessed as induction of destruction of alveolar structure at 20 mg/kg, ip measured after 48 hrs by H and E staining based histopathological analysis; format: organism-based; conditions: in vivo
Outline: (§6)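 Mice given 20 mg/kg i.p. without LPS, compared with controls; lung sections stained with hematoxylin and eosin for edema, hemorrhage, inflammatory cell infiltration and alveolar structure.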

[26] = Toxicity in C57/BL6 mouse ALI model assessed as induction of inflammatory cell infiltration at 20 mg/kg, ip measured after 48 hrs by H and E staining based histopathological analysis; format: organism-based; conditions: in vivo
Outline: as §6

[27] = Toxicity in C57/BL6 mouse ALI model assessed as mortality at 20 mg/kg, ip; format: organism-based; conditions: in vivo
Outline: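 Mice were given the compound at 20 mg/kg ip as solutions, with no LPS challenge. They were observed against an untreated control group, and lung sections were then stained with H&E to look for inflammation, hemorrhage, edema and alveolar damage.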

[28] = Toxicity in C57/BL6 mouse ALI model assessed as induction of pro-inflammatory alterations at 20 mg/kg, ip measured after 48 hrs by H and E staining based histopathological analysis; format: organism-based; conditions: in vivo
Outline: as §6

[29] = Toxicity in C57/BL6 mouse ALI model assessed as induction of alveolar hemorrhage at 20 mg/kg, ip measured after 48 hrs by H and E staining based histopathological analysis; format: organism-based; conditions: in vivo
Outline: as §6

[30] = Toxicity in C57/BL6 mouse ALI model assessed as induction of lung edema at 20 mg/kg, ip measured after 48 hrs by H and E staining based histopathological analysis; format: organism-based; conditions: in vivo
Outline: as §6

RAW264.7 [31] = assay: Inhibition of LPS-stimulated NFkappaB activation in mouse RAW264.7 cells assessed as reduction in p65 phosphorylation at 0.5 to 2 uM pretreated for 1 hr followed by LPS stimulation and measured after 30 mins by Western blot analysis; format: cell-based
Outline: as §5

COc1cc(/C=C/c2ccc(OCc3ccccc3)cc2)c(-c2cc(=O)c3cc(Br)ccc3o2)c(OC)c1
Activity (RAW264.7 [1]): Non-Toxic

COc1ccc(/C=C/c2cc(OC)cc(OC)c2-c2cc(=O)c3cc(OC)c(OC)cc3o2)cc1
Activity (RAW264.7 [1]): Non-Toxic

COc1ccc(/C=C/c2cc(OC)cc(OC)c2-c2cc(=O)c3cc(F)ccc3o2)cc1
inhibition (RAW264.7 [2]): Active

CCOc1ccc(/C=C/c2cc(OC)cc(OC)c2-c2oc3ccc(OC)cc3c(=O)c2O)cc1
Activity (RAW264.7 [1]): Non-Toxic

COc1ccc(/C=C/c2cc(OC)cc(OC)c2-c2oc3ccc(Cl)cc3c(=O)c2O)cc1
inhibition (RAW264.7 [2]): Active | Activity (RAW264.7 [3]): Dose-dependent effect | IC50 (RAW264.7 [3]): 4.83 µM | Activity (RAW264.7 [4]): Dose-dependent effect | IC50 (RAW264.7 [4]): 5.06 µM | Activity (RAW264.7 [5]): Dose-dependent effect | IC50 (RAW264.7 [5]): 7.34 µM

COc1ccc(/C=C/c2cc(OC)cc(OC)c2-c2oc3ccc(F)cc3c(=O)c2O)cc1
Activity (Mus musculus [6]): Active | inhibition (RAW264.7 [2]): Active | Activity (RAW264.7 [3]): Dose-dependent effect | IC50 (RAW264.7 [3]): 1.35 µM | Activity (RAW264.7 [4]): Dose-dependent effect | IC50 (RAW264.7 [4]): 1.12 µM | Activity (RAW264.7 [5]): Dose-dependent effect | IC50 (RAW264.7 [5]): 1.92 µM | Activity (RAW264.7 [7]): Dose-dependent effect | Activity (RAW264.7 [8]): Dose-dependent effect | Activity (RAW264.7 [9]): Dose-dependent effect | inhibition (RAW264.7 [10]): inactive | Activity (RAW264.7 [11]): Non-Toxic | Activity (RAW264.7 [12]): Non-Toxic | Activity (RAW264.7 [13]): Non-Toxic | inhibition (RAW264.7 [14]): Active | inhibition (RAW264.7 [15]): Active | Activity (Mus musculus [16]): Active | Activity (Mus musculus [17]): inactive | Activity (Mus musculus [18]): 90% | Activity (Mus musculus [19]): 50% | Activity (Mus musculus [20]): Active | Activity (Mus musculus [21]): Active | Activity (Mus musculus [22]): Active | Activity (Mus musculus [23]): Active | Activity (Mus musculus [24]): Active | Activity [25]: Non-Toxic | Activity [26]: Non-Toxic | Activity [27]: Non-Toxic | Activity [28]: Non-Toxic | Activity [29]: Non-Toxic | Activity [30]: Non-Toxic | inhibition (RAW264.7 [31]): Active

COc1cc(/C=C/c2ccc(OCc3ccccc3)cc2)c(-c2cc(=O)c3cc(OC)ccc3o2)c(OC)c1
Activity (RAW264.7 [1]): Non-Toxic

Cc1ccc(-c2cc(C(F)(F)F)nn2-c2ccc(S(N)(=O)=O)cc2)cc1
inhibition (RAW264.7 [2]): Active
